# Assay results: ChEMBL document CHEMBL2086351, “Α-aryl-N-alkyl nitrones, as potential agents for stroke treatment: synthesis, theoretical calculations, antioxidant, anti-inflammatory, neuroprotective, and brain-blood barrier permeability properties” (J Med Chem, 2012)
# What was measured:
# [1] = Neuroprotective activity in Sprague-Dawley rat primary cortical neurons assessed as reversal of oxygen-glucose deprivation-induced neuronal damage at 1 uM by treated 4 hrs after OGD challenge measured after 24 hrs MTT assay relative to control; format: functional, cell-based; conditions: Cerebral cortex neuron
# Summary of the method: (§1)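 Primary cerebral cortex neurons, cultured 6–8 days, underwent 4 h oxygen–glucose deprivation. Compounds (0.1 μM–10 mM range) were added at the start of a 24 h reperfusion. Viability was read by MTT with untreated control as 100%. Neuroprotection = % recovery from the reperfusion-only value (0%) to control (100%). Three to five independent experiments; mean ± SEM.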
# [2] = Antioxidant activity assessed as Fe3+/ascorbic acid-induced hydroxyl radical scavenging activity at 0.1 mM after 30 mins; format: functional
# Summary of the method: (§2)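 Tested in vitro at 0.1 mM. The hydroxyl radical line measures competition with DMSO for hydroxyl radicals. Superoxide was generated at pH 7.4 and read as nitroblue tetrazolium reduction to formazan at 560 nm. LOX inhibition was measured by UV absorbance enzyme assay with plant lipoxygenase.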
# [3] = Antioxidant activity assessed as superoxide anion radical scavenging activity at 0.1 mM after 10 mins by tetrazolium dye assay; format: functional; summary of the method: as §2
# [4] = Neuroprotective activity in Sprague-Dawley rat primary cortical neurons assessed as reversal of oxygen-glucose deprivation-induced neuronal damage at 250 uM by treated 4 hrs after OGD challenge measured after 24 hrs by LDH release assay relative to control; format: functional, Cerebral cortex neuron
# Summary of the method: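 Primary cortical neurons, cultured 6–8 days, underwent 4 h oxygen–glucose deprivation followed by 24 h reperfusion. Compounds (1–250 μM) were added at reperfusion. Necrotic death was read as LDH release, normalized to untreated reperfusion cells as 100%. Four independent experiments; mean ± SEM; one-way ANOVA with Holm–Sidak post test.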
# [5] = test system: Mus musculus; test: Neuroprotective activity in NMRI mouse assessed as protection against tert-butyl hydroperoxide-mediated lethality at 150 mg/kg, ip administered 30 mins before t-BHP challenge measured after 1 to 24 hrs; format: functional; conditions: route intraperitoneal
# [6] = test system: Radical scavenging activity; test: Antioxidant activity assessed as DPPH radical scavenging activity at 0.5 mM after 2 hrs by spectrophotometric analysis; format: functional
# Summary of the method: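 DPPH radical test, measuring initial absorbance and absorbance after reaction spectrophotometrically.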
# [7] = Neuroprotective activity in Sprague-Dawley rat primary cortical neurons assessed as reversal of oxygen-glucose deprivation-induced neuronal damage at 100 uM by treated 4 hrs after OGD challenge measured after 24 hrs MTT assay relative to control; format: functional, cell-based; conditions: Cerebral cortex neuron; summary of the method: as §1
# [8] = biological target: Lipoxygenase (Glycine max) (UniProt Q39829); test: Inhibition of soybean lipoxygenase assessed as conversion of sodium linoleate to 13-hydroperoxylinoleic acid at 0.1 mM by competitive inhibition assay; summary of the method: as §2
# [9] = Neuroprotective activity in Sprague-Dawley rat primary cortical neurons assessed as reversal of oxygen-glucose deprivation-induced neuronal damage at 250 uM by treated 4 hrs after OGD challenge measured after 24 hrs MTT assay relative to control; format: functional, cell-based; conditions: Cerebral cortex neuron; summary of the method: as §1
# [10] = Antioxidant activity against AAPH-induced lipid peroxidation assessed as induction time of inhibition at 0.1 mM; format: functional
# [11] = Permeability of the compound at pH 7.4 by PAMPA; format: ADME; conditions: read-out: permeability
# Summary of the method: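 PAMPA-BBB method of Di et al. (passive blood–brain barrier permeation). Effective permeability is reported as Pe in 10−6 cm s−1.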
structure (smiles),measurement,setting,value
CC(C)(C)/[N+]([O-])=C/c1cccc(C(F)(F)F)c1,Activity,[1],71.2%
same,Activity,[2],60%
same,Activity,[3],29%
same,Activity,[4],70.08%
same,Activity,[5],12%
same,Activity,[6],0.9%
same,Activity,[7],101%
same,inhibition,[8],65%
same,Activity,[9],81.2%
same,TIME,[10],0 h
same,Papp,[11],27 ×10⁻⁶ cm/s
